Laboratory results as given in ChEMBL document CHEMBL1250470, “Synthesis and CYP24A1 inhibitory activity of (E)-2-(2-substituted benzylidene)- and 2-(2-substituted benzyl)-6-methoxy-tetralones” (Eur J Med Chem, 2010).

How the values were obtained:
Assay type in all cases: cell-based, CHO; call rule not given here
[1] = molecular target: T1, 1,25-dihydroxyvitamin D(3) 24-hydroxylase, mitochondrial (Homo sapiens, UniProt Q07973); test: Inhibition of CYP24A1 expressed in […]
T1 sequence (Q07973 whole entry): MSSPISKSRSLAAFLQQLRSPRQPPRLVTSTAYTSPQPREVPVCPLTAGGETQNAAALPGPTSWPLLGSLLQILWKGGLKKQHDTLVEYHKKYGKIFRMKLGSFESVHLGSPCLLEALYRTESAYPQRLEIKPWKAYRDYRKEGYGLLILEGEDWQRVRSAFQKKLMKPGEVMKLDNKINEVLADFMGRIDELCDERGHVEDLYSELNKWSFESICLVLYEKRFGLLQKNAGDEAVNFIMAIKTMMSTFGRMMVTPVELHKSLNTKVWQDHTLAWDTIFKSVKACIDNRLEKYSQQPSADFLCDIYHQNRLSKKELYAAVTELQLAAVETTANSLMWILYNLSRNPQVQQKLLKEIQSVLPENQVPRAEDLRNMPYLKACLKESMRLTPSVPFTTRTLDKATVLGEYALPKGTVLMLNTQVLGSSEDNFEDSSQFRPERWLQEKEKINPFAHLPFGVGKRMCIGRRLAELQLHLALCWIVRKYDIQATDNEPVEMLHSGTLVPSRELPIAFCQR

[2] = molecular target: 1,25-dihydroxyvitamin D(3) 24-hydroxylase, mitochondrial (Homo sapiens, UniProt Q07973, M416T); test: Inhibition of CYP24A1 M416T mutant expressed in […]
Chain of 1,25-dihydroxyvitamin D(3) 24-hydroxylase, mitochondrial (Homo sapiens, UniProt Q07973, M416T) (Q07973 36-514 M416T limits assumed): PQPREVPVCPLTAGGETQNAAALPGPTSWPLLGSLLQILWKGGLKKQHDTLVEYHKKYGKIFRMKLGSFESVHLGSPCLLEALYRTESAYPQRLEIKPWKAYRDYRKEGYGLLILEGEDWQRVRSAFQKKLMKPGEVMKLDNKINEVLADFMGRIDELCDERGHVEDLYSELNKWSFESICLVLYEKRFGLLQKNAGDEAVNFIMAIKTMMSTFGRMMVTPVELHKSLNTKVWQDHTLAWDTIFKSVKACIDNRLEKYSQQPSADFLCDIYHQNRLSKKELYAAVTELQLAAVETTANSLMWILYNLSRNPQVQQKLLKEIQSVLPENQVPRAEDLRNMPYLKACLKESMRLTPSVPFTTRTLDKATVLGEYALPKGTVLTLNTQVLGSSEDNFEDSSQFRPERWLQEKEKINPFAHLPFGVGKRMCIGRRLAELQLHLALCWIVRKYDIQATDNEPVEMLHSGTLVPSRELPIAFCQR
Method in brief: (§1)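 V79-4 Chinese hamster lung fibroblasts stably expressing wild-type or mutant (L148F, M416T) CYP24A1 were grown in DMEM with FCS, antibiotics and hygromycin at 5% CO₂, then subcultured into 6-well plates for 24 h. Incubation was for 6 h in 1% BSA DMEM with 100,000 CPM/well [1β-³H]1α,25-(OH)₂D₃ and DPPD antioxidant. Inhibitors, from ethanol stocks, were tested at 10⁻⁴–10⁻⁷ M. Methanol stopped the reaction, followed by scintillation counting.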

[3] = molecular target: 1,25-dihydroxyvitamin D(3) 24-hydroxylase, mitochondrial (Homo sapiens, UniProt Q07973, L148F); test: Inhibition of CYP24A1 L148F mutant expressed in […]; method in brief: as §1
Chain of 1,25-dihydroxyvitamin D(3) 24-hydroxylase, mitochondrial (Homo sapiens, UniProt Q07973, L148F) (Q07973 36-514 L148F limits assumed): as the sequence (Q07973 36-514 M416T limits assumed) above, with L113F, T381M counted along it

[4] = molecular target: T2, Sterol 26-hydroxylase, mitochondrial (Homo sapiens, UniProt Q02318); test: Inhibition of CYP27A1 expressed in […]
T2 sequence (Q02318 whole entry): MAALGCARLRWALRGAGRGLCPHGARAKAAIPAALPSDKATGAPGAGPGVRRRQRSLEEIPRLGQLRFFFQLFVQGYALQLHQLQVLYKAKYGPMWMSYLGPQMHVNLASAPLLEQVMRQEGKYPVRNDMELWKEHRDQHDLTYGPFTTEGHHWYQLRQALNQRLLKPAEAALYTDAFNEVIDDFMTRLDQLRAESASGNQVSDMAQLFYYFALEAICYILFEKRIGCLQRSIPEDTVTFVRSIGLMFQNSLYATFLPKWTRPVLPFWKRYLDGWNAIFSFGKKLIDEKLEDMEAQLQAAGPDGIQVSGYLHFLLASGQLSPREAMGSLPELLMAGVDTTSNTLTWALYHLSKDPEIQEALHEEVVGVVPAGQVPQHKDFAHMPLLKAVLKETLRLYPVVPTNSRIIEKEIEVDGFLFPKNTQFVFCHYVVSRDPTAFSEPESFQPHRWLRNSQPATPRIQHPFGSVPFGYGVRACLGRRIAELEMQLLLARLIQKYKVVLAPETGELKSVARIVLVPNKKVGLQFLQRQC
Method in brief: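 V79-4 fibroblasts stably expressing wild-type CYP27A1 were cultured in supplemented DMEM and plated in 6-well plates 24 h before use. They were incubated for 24 h in 1% BSA DMEM with 1α-OH-D₃ substrate plus DPPD, with inhibitors at four concentrations (10⁻⁴–10⁻⁷ M). No-inhibitor, dead-cell and no-cell controls were included. Methanol stopped the reaction, then Bligh-Dyer extraction and silica HPLC with photodiode-array detection quantified the metabolite.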

Compound: COc1ccc2c(c1)CCC(Cc1ccccc1CCc1ccccc1)C2=O (stereo not given)
- IC50 [1]: 25.6 µM
- inhibition (INH) [2]: Active
- inhibition (INH) [3]: Active

Compound: COc1ccc2c(c1)CC/C(=C\c1ccccc1-c1ccccc1)C2=O
- IC50 [1]: 111 µM

Compound: COc1ccc2c(c1)CC/C(=C\c1ccccc1/C=C/c1ccccc1)C2=O
- IC50 [4]: 5.69 µM
- IC50 [1]: 5.08 µM

Compound: COc1ccc2c(c1)CCC(Cc1ccccc1C(F)(F)F)C2=O (stereo not given)
- IC50 [4]: 5.34 µM
- IC50 [1]: 2.08 µM

Compound: CCc1ccccc1CC1CCc2cc(OC)ccc2C1=O (stereo not given)
- IC50 [4]: 8.23 µM
- IC50 [1]: 1.92 µM

Compound: COc1ccc2c(c1)CCC(Cc1ccccc1Br)C2=O (stereo not given)
- IC50 [4]: 0.059 µM
- IC50 [1]: 16.3 µM

Compound: COc1ccc2c(c1)CCC(Cc1ccccc1-c1ccccc1)C2=O (stereo not given)
- IC50 [1]: 128 µM

Compound: COc1ccc2c(c1)CCC(Cc1ccccc1/C=C/c1ccccc1)C2=O (stereo not given)
- IC50 [1]: 343 µM

Compound: COc1ccc2c(c1)CC/C(=C\c1ccccc1C(F)(F)F)C2=O
- IC50 [1]: 11.2 µM

Compound: CCc1ccccc1/C=C1\CCc2cc(OC)ccc2C1=O
- IC50 [1]: 10.8 µM

Compound: COc1ccc2c(c1)CC/C(=C\c1ccccc1C)C2=O
- IC50 [1]: 480 µM

Compound: COc1ccc2c(c1)CCC(Cc1ccccc1C)C2=O (stereo not given)
- IC50 [1]: 127 µM

Compound: COc1ccc2c(c1)CC/C(=C\c1ccccc1Br)C2=O
- IC50 [4]: 4.33 µM
- IC50 [1]: 122 µM
